ChEMBL document CHEMBL5724801, “EUbOPEN Chemogenomics Library - Multiplex” (2024)
Values joined by “and” are separate entries in the source; they are usually repeats but may differ in a detail not shown here. Identical values can stand only once.

Tested on: Fibroblast
Experiment: Multiplex assay against human fibroblast
Type: toxicity, cell-based
Summary of the method: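 Per cents of healthy-nucleus cells form the tubulin, mitochondrial-mass and membrane-permeability phenotype values. Live cells were stained at seeding with Hoechst33342, BioTracker Green Microtubule Cytoskeleton Dye, MitoTracker Red and Annexin V Alexa Fluor 680. After compound addition they were imaged on a CQ1 microscope at 37°C and 5% CO2, and CellPathfinder machine-learning gating split them into Hoechst high-intensity objects or normal cells, normal cells into healthy, pyknosed or fragmented nuclei, and pyknosed cells into mitotic or apoptotic.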

[1] = 12 h, 1 µM, compound concentration 1 uM
[2] = 12 h, 10 µM, compound concentration 10 uM
[3] = 24 h, 1 µM, compound concentration 1 uM
[4] = 24 h, 10 µM, compound concentration 10 uM
[5] = 48 h, 1 µM, compound concentration 1 uM
[6] = 48 h, 10 µM, compound concentration 10 uM

## Cc1cc(=O)n(C)c2cc(N3C(=O)CC[C@H](NS(=O)(=O)CC(C)C)[C@H]3c3ccc(Cl)cc3)ccc12
[1]
  Population Apoptotic (%): 31% and 38%
  Population Fragmented Nuclei (%): 16% and 20%
  Population Healthy Nuclei (%): 56% and 38%
  Population Hoechst High Intensity Objects (%): 2% and 10%
  Population Membrane Permeable-Phenotype (%): 0% and 8%
  Population Mitochondria Different-Phenotype (%): 4%
  Population Mitotic Cells (%): 68% and 62%
  Population Normal (%): 97% and 89%
  Population Pyknosed Nuclei (%): 26% and 40%
  Population Tubulin-Different-Phenotype (%): 34% and 61%
  Total Cell Count: 135 and 137
[2]
  Population Apoptotic (%): 41% and 18%
  Population Fragmented Nuclei (%): 11% and 26%
  Population Healthy Nuclei (%): 40% and 31%
  Population Hoechst High Intensity Objects (%): 3% and 11%
  Population Membrane Permeable-Phenotype (%): 1% and 8%
  Population Mitochondria Different-Phenotype (%): 8%
  Population Mitotic Cells (%): 58% and 82%
  Population Normal (%): 96% and 88%
  Population Pyknosed Nuclei (%): 48% and 42%
  Population Tubulin-Different-Phenotype (%): 86% and 94%
  Total Cell Count: 149 and 133
[3]
  Population Apoptotic (%): 34% and 50%
  Population Fragmented Nuclei (%): 18% and 26%
  Population Healthy Nuclei (%): 62% and 44%
  Population Hoechst High Intensity Objects (%): 2% and 10%
  Population Mitochondria Different-Phenotype (%): 4% and 5%
  Population Mitotic Cells (%): 65% and 50%
  Population Normal (%): 97% and 89%
  Population Pyknosed Nuclei (%): 18% and 29%
  Population Tubulin-Different-Phenotype (%): 24% and 70%
  Total Cell Count: 140 and 128
[4]
  Population Apoptotic (%): 43% and 42%
  Population Fragmented Nuclei (%): 14% and 28%
  Population Healthy Nuclei (%): 46% and 26%
  Population Hoechst High Intensity Objects (%): 10% and 8%
  Population Membrane Permeable-Phenotype (%): 0% and 17%
  Population Mitochondria Different-Phenotype (%): 19% and 8%
  Population Mitotic Cells (%): 56% and 57%
  Population Normal (%): 90% and 91%
  Population Pyknosed Nuclei (%): 39% and 45%
  Population Tubulin-Different-Phenotype (%): 88% and 85%
  Total Cell Count: 150 and 143
[5]
  Population Apoptotic (%): 48% and 46%
  Population Fragmented Nuclei (%): 27% and 35%
  Population Healthy Nuclei (%): 54%
  Population Hoechst High Intensity Objects (%): 2% and 7%
  Population Membrane Permeable-Phenotype (%): 1% and 8%
  Population Mitochondria Different-Phenotype (%): 2% and 8%
  Population Mitotic Cells (%): 52% and 53%
  Population Normal (%): 97% and 92%
  Population Pyknosed Nuclei (%): 18% and 9%
  Population Tubulin-Different-Phenotype (%): 27% and 73%
  Total Cell Count: 141 and 142
[6]
  Population Apoptotic (%): 61% and 54%
  Population Fragmented Nuclei (%): 23% and 34%
  Population Healthy Nuclei (%): 38% and 37%
  Population Hoechst High Intensity Objects (%): 15% and 10%
  Population Membrane Permeable-Phenotype (%): 0% and 25%
  Population Mitochondria Different-Phenotype (%): 24% and 8%
  Population Mitotic Cells (%): 38% and 45%
  Population Normal (%): 84% and 89%
  Population Pyknosed Nuclei (%): 37% and 27%
  Population Tubulin-Different-Phenotype (%): 92% and 87%
  Total Cell Count: 153 and 141

## C[C@H](NC(=O)CNC(=O)c1cccc(Cl)c1)c1ccccc1
[1]
  Population Apoptotic (%): 50% and 44%
  Population Fragmented Nuclei (%): 18% and 28%
  Population Healthy Nuclei (%): 71% and 53%
  Population Hoechst High Intensity Objects (%): 0% and 3%
  Population Membrane Permeable-Phenotype (%): 0% and 6%
  Population Mitochondria Different-Phenotype (%): 4% and 2%
  Population Mitotic Cells (%): 50% and 56%
  Population Normal (%): 100% and 96%
  Population Pyknosed Nuclei (%): 10% and 18%
  Population Tubulin-Different-Phenotype (%): 17% and 41%
  Total Cell Count: 94 and 140
[2]
  Population Apoptotic (%): 48% and 43%
  Population Fragmented Nuclei (%): 15% and 31%
  Population Healthy Nuclei (%): 58% and 43%
  Population Hoechst High Intensity Objects (%): 2% and 1%
  Population Membrane Permeable-Phenotype (%): 0% and 13%
  Population Mitochondria Different-Phenotype (%): 8% and 3%
  Population Mitotic Cells (%): 51% and 56%
  Population Normal (%): 97% and 98%
  Population Pyknosed Nuclei (%): 26% and 24%
  Population Tubulin-Different-Phenotype (%): 35% and 54%
  Total Cell Count: 106 and 124
[3]
  Population Apoptotic (%): 43% and 33%
  Population Fragmented Nuclei (%): 17% and 30%
  Population Healthy Nuclei (%): 65% and 50%
  Population Hoechst High Intensity Objects (%): 1% and 3%
  Population Membrane Permeable-Phenotype (%): 1% and 8%
  Population Mitochondria Different-Phenotype (%): 3% and 4%
  Population Mitotic Cells (%): 56% and 66%
  Population Normal (%): 98% and 96%
  Population Pyknosed Nuclei (%): 17% and 19%
  Population Tubulin-Different-Phenotype (%): 25% and 42%
  Total Cell Count: 93 and 145
[4]
  Population Apoptotic (%): 52% and 56%
  Population Fragmented Nuclei (%): 14% and 33%
  Population Healthy Nuclei (%): 61% and 45%
  Population Hoechst High Intensity Objects (%): 2% and 5%
  Population Membrane Permeable-Phenotype (%): 1% and 5%
  Population Mitochondria Different-Phenotype (%): 3% and 7%
  Population Mitotic Cells (%): 48% and 43%
  Population Normal (%): 97% and 94%
  Population Pyknosed Nuclei (%): 24% and 20%
  Population Tubulin-Different-Phenotype (%): 45% and 64%
  Total Cell Count: 107 and 118
[5]
  Population Apoptotic (%): 33% and 40%
  Population Fragmented Nuclei (%): 20% and 29%
  Population Healthy Nuclei (%): 67% and 52%
  Population Hoechst High Intensity Objects (%): 1% and 3%
  Population Membrane Permeable-Phenotype (%): 0% and 4%
  Population Mitochondria Different-Phenotype (%): 0% and 2%
  Population Mitotic Cells (%): 66% and 60%
  Population Normal (%): 98% and 96%
  Population Pyknosed Nuclei (%): 12% and 17%
  Population Tubulin-Different-Phenotype (%): 26% and 44%
  Total Cell Count: 95 and 147
[6]
  Population Apoptotic (%): 68% and 69%
  Population Fragmented Nuclei (%): 15% and 38%
  Population Healthy Nuclei (%): 56% and 50%
  Population Hoechst High Intensity Objects (%): 7% and 4%
  Population Membrane Permeable-Phenotype (%): 1% and 6%
  Population Mitochondria Different-Phenotype (%): 15% and 5%
  Population Mitotic Cells (%): 31% and 30%
  Population Normal (%): 92% and 95%
  Population Pyknosed Nuclei (%): 27% and 11%
  Population Tubulin-Different-Phenotype (%): 50% and 67%
  Total Cell Count: 112 and 121
